An excerpt weighted towards active compounds, which were near 5.1% of everything screened.
APP 5'UTR act: activators of APP 5'UTR luciferase reporter, primary screen, SH-SY5Y cells; AID 1276, 2008; activation, % at 2 µM; SH-SY5Y APP 5'UTR luciferase reporter, luminescence; zero percent = DMSO vehicle wells; 190,000 tested, 1% active;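 active means activation above a set limit, based on mean plus 3 SD of controls, cut at about 140% in these data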
STAT3 act: IL-6 driven STAT3 reporter potentiators, primary screen, U3A cells, luciferase, luminescence, MLSCN library; IL-6 STAT3-luciferase reporter; 100% = signal with IL-6 EC80 alone; activation (% of control), % at 5.6 µM; 190,000 tested, 0.91% active;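 active means activation above the screen-wide mean of compound activation plus 3 SD, cut at about 130% in these data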
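Material: STAT3-luciferase reporter U3A cells; Probe or stimulus: IL-6 (33 ng/mL); Incubation: compound pre-incubation 1 h before IL-6, then 6 h stimulation at 37 °C; Technique: luminescence from STAT3-driven luciferase reporter; Evaluation: % activation versus median of IL-6-stimulated wells; Controls: IL-6-only high control.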
NF-kB neuron act: activators of NF-kB expression in neurons, primary screen, cell-based, HTS; 190,000 tested, 1.6% active; fold change at 12.5 µM; AID 1239, 2008; human neuronal cells, NF-kB reporter expression; stronger effect = higher value; in the data active means fold change above about 3.3
STAT1 act: STAT1 signaling activators, primary screen, cell-based, HTS, luciferase reporter. NIH 3T3 STAT1-luciferase reporter, IFN-gamma, luminescence; 100% = IFN-gamma alone, no compound. 200,000 tested, 2.6% active. activation (% of control), % at 5.5 µM;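 active means activation above the screen-wide mean activation plus 3 SD, cut at about 130% in these data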
STAT3 inh: IL-6 driven STAT3 reporter inhibitors, primary screen, U3A cells, luciferase, luminescence, MLSCN library; AID 862, 2007; inhibition, % at 5.5 µM; IL-6 STAT3-luciferase reporter; host cell line lacks STAT1; 190,000 tested, 0.89% active;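 active means inhibition above the mean inhibition across all screened compounds plus 3 SD, cut at about 44% in these data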
STAT1 blocker: STAT1 signaling inhibitors, primary screen, cell-based, HTS, luciferase reporter. AID 920, 2007. 200,000 tested, 0.35% active. NIH 3T3 STAT1-luciferase reporter, IFN-gamma, luminescence. inhibition, % at 5.5 µM;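 active means inhibition above a set limit, the mean inhibition across all tested compounds plus 3 SD, cut at about 34% in these data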
Hits are given with their value; – = inactive; · = no result shown.

SMILES | APP 5'UTR act | STAT3 act | NF-kB neuron act | STAT1 act | STAT3 inh | STAT1 blocker
O=C(O)CCn1c(=O)sc2ccccc21 | – | – | – | – | – | –
O=C(COC(=O)c1ccc2c(c1)OCO2)Nc1nc(-c2ccccc2)cs1 | – | – | · | – | – | –
O=C(Nc1ccc2c(c1)OCO2)c1cccs1 | – | – | 3.43 | – | – | –
O=C(O)/C=C/C(=O)NC1CCC(CC2CCC(NC(=O)/C=C/C(=O)O)CC2)CC1 (configuration not stated) | – | – | – | – | – | –
Cc1ccc(C(=O)Nc2ccc3c(c2)CCC3)cc1 | 154 | – | 6.4 | – | 88 | 64
Cc1nnsc1NC(=O)OCc1ccc(C(C)(C)C)cc1 | – | – | – | – | 65 | –
CCCSc1nn2c(=O)c3ccccc3nc2s1 | – | – | – | – | – | –
CC(C)C(=O)Nc1ccc(S(=O)(=O)Nc2nccc(/C=C/c3ccccc3)n2)cc1 | – | – | – | – | – | –
NC(=O)c1cccnc1Nc1ccccc1F | – | – | – | – | – | –
Oc1ccc(-c2cccc(-c3ccc(O)cc3)n2)cc1 | – | – | – | – | – | –
CC(=O)c1c(C)[nH]c(C(=O)OCc2c(F)cccc2Cl)c1C | – | – | – | – | – | –
O=C(N/N=C/C=C/c1ccccc1)c1ccccc1Br | – | – | – | – | – | –
Cc1cc(=O)n2[nH]c(-c3ccc(Cl)cc3)cc2n1 | – | – | – | 143.2 | – | –
Nc1nc(-c2ccccc2)nn1S(=O)(=O)c1ccccc1 | – | – | – | – | – | –
COC(=O)c1cc(OC)c(OC)cc1NC(=O)C(C)c1ccc([N+](=O)[O-])cc1 (configuration not stated) | – | – | – | – | – | –
O=C(CSc1nc2ccccc2o1)Nc1ccc(N2CCOCC2)c(Cl)c1 | 193.7 | – | – | – | – | –
N/C(=N\OC(=O)COc1cc(Cl)c(Cl)cc1Cl)c1ccncc1 | – | – | – | 131 | – | –
CCc1ccc2nc(NC(=O)c3cc(C)on3)sc2c1 | – | – | 3.46 | 133.3 | – | –
CC1CN(C(=O)Nc2cccc(Cl)c2)C2(CCCCCC2)O1 (configuration not stated) | – | – | – | – | – | –
CCCc1noc(-c2ccc(-c3ccccc3)cc2)n1 | – | – | 5.67 | 137.7 | – | –
CC(=O)c1ccc(NC2=C(N3CCOCC3)C(=O)c3ccccc3C2=O)cc1 | – | – | – | – | – | –
O=C(COc1ccc(Br)cc1Cl)NC1CCCCC1 | – | – | 3.45 | 138.1 | – | –
O=C(Nc1ccn(Cc2ccccc2)n1)c1ccc(F)cc1 | – | – | – | 138 | – | –
O=C(Nc1nnc(-c2ccncc2)s1)C1CCCO1 (configuration not stated) | – | – | – | – | – | –
O=c1[nH]c(=O)n(Cc2ccco2)c2c1C(C(F)(F)F)(C(F)(F)F)N=C(Cc1ccccc1)N2 | – | – | – | – | – | –
SMILES | APP 5'UTR act | STAT3 act | NF-kB neuron act | STAT1 act | STAT3 inh | STAT1 blocker
O=C(c1ccccc1)c1ccc(N2CCOCC2)c(F)c1 | – | – | – | 132.7 | – | –
O=C(CCCCCN1C(=O)c2ccccc2C1=O)Nc1ccc2c(c1)OCCO2 | – | – | – | – | – | –
Cc1ccc(C(=O)Nc2ccc3c(c2)OCO3)cc1 | 142 | – | 4.9 | – | – | –
COc1ccc2c(c1)Cc1sc(NC(=O)c3ccccc3)nc1-2 | – | – | – | 134 | – | –
O=C(CCSc1ccc(Cl)cc1)N1CCCCCC1 | – | – | – | 131.7 | – | –
O=C(Oc1ccccc1)c1ccc(NC(=O)c2ccco2)cc1 | – | – | – | 136 | – | –
CCCSc1nsc(NC(=O)CCC)n1 | 193.9 | – | 6.43 | 131.0 | – | –
[O-][N+]1=c2ccc(Nc3ccccc3)cc2=NC12CCCCC2 | – | – | – | 134 | – | –
Cc1ccc(-c2nc3ccccc3[nH]2)cc1NC(=O)c1ccco1 | – | – | – | – | – | –

Screening data (PubChem)
